Measured values taken from ChEMBL document CHEMBL1144027, “Synthesis and antimycobacterial evaluation of newer 1-cyclopropyl-1,4-dihydro-6-fluoro-7-(substituted secondary amino)-8-methoxy-5-(sub)-4-oxoquinoline-3-carboxylic acids” (Bioorg Med Chem, 2008).
In brackets after ≈: the same amount, converted by molar mass.

What was measured:
Mus musculus [1] = experiment: Phototoxicity in Swiss albino mouse assessed as ear thickness at 140 mg/kg, po after 48 hrs of irradiation; type: organism-based; parameters: dose 140 mg/kg, route oral; details: in vivo
In short: (§1)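 Female Swiss albino mice (~2 months, 20-25 g), fasted ≥18 h, single 140 mg/kg oral gavage dose; groups of 6 (compound, lomefloxacin HCl 140 mg/kg, 0.5% carboxymethylcellulose vehicle 10 ml/kg); UV irradiation 4 h (~18 J/cm²) right after dosing; both ears scored for erythema, oedema, thickness pre-dose, at end of irradiation, and ~24-96 h; thickness given as mean of both ears ± SEM.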

[2] = test system: Mycobacterium tuberculosis; experiment: Antimycobacterial activity against Mycobacterium tuberculosis H37Rv by agar dilution method; type: functional
In short: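 Agar dilution MIC on Middlebrook 7H11 agar with OADC, following the NCCLS-recommended approach, run in duplicate. The MDR clinical isolate was resistant to isoniazid, rifampicin, ethambutol and ofloxacin.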

Mus musculus [3] = experiment: Phototoxicity in Swiss albino mouse assessed as erythema incidence at 140 mg/kg, po after 4 hrs of irradiation; type: organism-based; parameters: dose 140 mg/kg, route oral; details: in vivo; in short: as §1
Mus musculus [4] = experiment: Phototoxicity in Swiss albino mouse assessed as ear thickness at 140 mg/kg, po after 96 hrs of irradiation; type: organism-based; parameters: dose 140 mg/kg, route oral; details: in vivo; in short: as §1
[5] = test system: Mycobacterium tuberculosis; experiment: Antimycobacterial activity against Mycobacterium tuberculosis ATCC 35801 infected in CD1 mouse assessed as bacterial load in lungs at 50 mg/kg, ip after 10 days; type: functional; details: route intraperitoneal
In short: (§2)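 Female CD-1 mice, 6 weeks old, six per group, infected IV via caudal vein with ~10⁷ viable organisms. Intraperitoneal treatment started 10 days after inoculation and ran 10 days. At 35 days post-infection, spleens and right lungs were homogenised and serially 10-fold diluted onto 7H10 agar, incubated 4 weeks at 37 °C in ambient air. CFU compared with vehicle-treated controls.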

Mus musculus [6] = experiment: Phototoxicity in Swiss albino mouse assessed as ear thickness at 140 mg/kg, po after 24 hrs of irradiation; type: organism-based; parameters: dose 140 mg/kg, route oral; details: in vivo; in short: as §1
Mus musculus [7] = experiment: (§3) Phototoxicity in Swiss albino mouse assessed as erythema incidence at 140 mg/kg, po after 48 hrs of irradiation; type: organism-based; parameters: dose 140 mg/kg, route oral; details: in vivo; in short: as §1
[8] = test system: Mycobacterium tuberculosis; experiment: Antimycobacterial activity against Mycobacterium tuberculosis ATCC 35801 infected in CD1 mouse assessed as bacterial load in spleen at 50 mg/kg, ip after 10 days; type: functional; details: route intraperitoneal; in short: as §2
Mus musculus [9] = experiment: Phototoxicity in Swiss albino mouse assessed as ear thickness at 140 mg/kg, po after 4 hrs of irradiation; type: organism-based; parameters: dose 140 mg/kg, route oral; details: in vivo; in short: as §1
[10] = test system: Mycolicibacterium smegmatis; experiment: Antimycobacterial activity against Mycobacterium smegmatis MC2 by agar dilution method; type: functional
In short: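 Agar dilution in Middlebrook 7H11 agar with OADC, run along NCCLS-recommended lines; M. smegmatis ATCC 14468 (MC2); MIC determined in duplicate.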

[11] = Selectivity index, ratio of IC50 for monkey Vero cells to MIC for Mycobacterium tuberculosis H37Rv; type: functional
Mus musculus [12] = experiment: Phototoxicity in Swiss albino mouse assessed as erythema incidence at 140 mg/kg, po after 24 hrs of irradiation; type: organism-based; parameters: dose 140 mg/kg, route oral; details: in vivo; in short: as §1
Vero = experiment: Cytotoxicity against african green monkey Vero cells after 72 hrs by MTT assay; type: cell-based; details: Chlorocebus sabaeus
In short: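 Mammalian Vero cells exposed to compounds at 62.5 µg/ml for 72 h; viability read by cellular conversion of MTT to formazan (Cell Titer 96 non-radioactive proliferation assay).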

Mus musculus [13] = experiment: as §3; type: organism-based; parameters: dose 140 mg/kg, route oral; details: in vivo; in short: as §1; remark: listed apart in the source
Mus musculus [14] = experiment: Phototoxicity in Swiss albino mouse assessed as erythema incidence at 140 mg/kg, po after 96 hrs of irradiation; type: organism-based; parameters: dose 140 mg/kg, route oral; details: in vivo; in short: as §1
Mus musculus [15] = experiment: Phototoxicity in Swiss albino mouse assessed as ear thickness at 140 mg/kg, po after 72 hrs of irradiation; type: organism-based; parameters: dose 140 mg/kg, route oral; details: in vivo; in short: as §1
[16] = biological target: DNA gyrase subunit B (Mycobacterium smegmatis (strain ATCC 700084 / mc(2)155), UniProt A0QNE0); experiment: Inhibition of Mycobacterium smegmatis MC2 DNA gyrase GyrB ATPase supercoiling activity; parameters: species or system Mycolicibacterium smegmatis
In short: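 Gyrase purified from M. smegmatis MC2 cells; compounds in DMSO pre-incubated with enzyme, then 400 ng relaxed pUC18 added in 35 mM Tris-HCl pH 7.5, 5 mM MgCl2, 25 mM K glutamate, 2 mM spermidine, 2 mM ATP, BSA, tRNA, 5% glycerol; 30 min; heat-stopped 65 °C 15 min; agarose gel, ethidium bromide staining; ciprofloxacin 10 µg/ml and 5% DMSO controls.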

Chain of DNA gyrase subunit B (Mycobacterium smegmatis (strain ATCC 700084 / mc(2)155), UniProt A0QNE0) (A0QNE0 whole entry): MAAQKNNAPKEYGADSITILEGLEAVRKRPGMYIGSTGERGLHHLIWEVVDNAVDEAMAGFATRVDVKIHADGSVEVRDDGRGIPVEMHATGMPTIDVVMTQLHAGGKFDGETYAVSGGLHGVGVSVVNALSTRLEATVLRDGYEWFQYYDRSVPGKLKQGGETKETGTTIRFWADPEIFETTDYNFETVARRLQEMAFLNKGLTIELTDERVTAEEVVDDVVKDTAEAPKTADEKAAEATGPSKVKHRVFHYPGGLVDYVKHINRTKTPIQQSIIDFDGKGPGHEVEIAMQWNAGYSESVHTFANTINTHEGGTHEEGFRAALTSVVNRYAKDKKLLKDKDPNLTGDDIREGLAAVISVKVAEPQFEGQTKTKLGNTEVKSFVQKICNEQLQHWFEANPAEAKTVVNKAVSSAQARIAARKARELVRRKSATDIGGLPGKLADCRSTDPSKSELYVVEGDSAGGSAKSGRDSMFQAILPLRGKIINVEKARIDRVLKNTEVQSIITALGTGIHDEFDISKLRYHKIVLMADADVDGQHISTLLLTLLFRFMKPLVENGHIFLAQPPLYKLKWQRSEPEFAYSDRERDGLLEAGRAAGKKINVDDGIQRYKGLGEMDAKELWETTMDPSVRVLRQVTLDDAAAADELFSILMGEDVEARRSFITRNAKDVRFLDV

COc1ccc(CC2C3=C(CCCC3)CCN2c2c(F)c([N+](=O)[O-])c3c(=O)c(C(=O)O)cn(C4CC4)c3c2OC)cc1 (configuration not stated)
Activity (Mus musculus [1]): 0.33 mm | MIC [2]: 0.16 µM (≈ 0.0924 µg/mL) | Activity (Mus musculus [3]): Non-toxic | Activity (Mus musculus [4]): 0.32 mm | Activity [5]: 5.41 | Activity (Mus musculus [6]): 0.32 mm | Activity (Mus musculus [7]): Non-toxic | Activity [8]: 6.1 | Activity (Mus musculus [9]): 0.33 mm | MIC [10]: 0.68 µM (≈ 0.393 µg/mL) | Selectivity index [11]: 676.31 | Activity (Mus musculus [12]): Non-toxic | IC50 (Vero): 108 µM | Activity (Mus musculus [13]): Non-toxic | Activity (Mus musculus [14]): Non-toxic | Activity (Mus musculus [15]): 0.33 mm | IC50 [16]: 51.9 µM
